# Assay outcomes deposited in PubChem by several laboratories.
# PfM18AAP inh-1: PfM18AAP enzyme inhibition; recombinant PfM18AAP, H-Glu-NHMec fluorogenic cleavage; inhibition, % at 7.35 µM; 290,000 compounds, 1.2% hits; AID 1822;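 active = inhibition above the campaign mean inhibition over all tested compounds plus 3 SD, cut at about 28% in these data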;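 also: 0% = plate median of test compound wells and 100% = 2 mM ZnCl2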
# Runt-SMMHC FRET: inhibitors of human RUNX1 Runt domain binding to CBFb-SMMHC. Cerulean-Runt/Venus-CBFb-SMMHC FRET ratio 530/480, 1 h. Q01196+Q13951. 220,000 compounds, 0.74% hits. inhibition, % at 20 µM;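 active = mean inhibition across duplicate retests at 20 µM reaching about 50%, limit read from the data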;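 also: 0% = DMSO wells and 100% = wells with excess untagged CBFb-SMMHC; inhibitors lower the FRET ratio by blocking Runt binding to CBFb-SMMHC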
# Target sequence (Q01196 whole entry, looked up, the tested form may be a part): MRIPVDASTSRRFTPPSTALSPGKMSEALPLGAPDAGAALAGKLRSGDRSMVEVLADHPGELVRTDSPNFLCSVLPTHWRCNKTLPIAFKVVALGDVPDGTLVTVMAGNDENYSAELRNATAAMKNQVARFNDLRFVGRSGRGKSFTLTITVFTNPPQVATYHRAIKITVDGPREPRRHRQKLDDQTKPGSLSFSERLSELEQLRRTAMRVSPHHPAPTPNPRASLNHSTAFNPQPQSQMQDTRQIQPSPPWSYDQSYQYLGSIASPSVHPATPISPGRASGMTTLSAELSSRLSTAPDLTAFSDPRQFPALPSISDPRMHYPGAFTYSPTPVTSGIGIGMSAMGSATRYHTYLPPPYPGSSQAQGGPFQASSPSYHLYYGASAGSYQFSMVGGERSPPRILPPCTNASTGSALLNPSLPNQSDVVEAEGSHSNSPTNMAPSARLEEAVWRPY
# Target sequence (Q13951 whole entry, looked up, the tested form may be a part): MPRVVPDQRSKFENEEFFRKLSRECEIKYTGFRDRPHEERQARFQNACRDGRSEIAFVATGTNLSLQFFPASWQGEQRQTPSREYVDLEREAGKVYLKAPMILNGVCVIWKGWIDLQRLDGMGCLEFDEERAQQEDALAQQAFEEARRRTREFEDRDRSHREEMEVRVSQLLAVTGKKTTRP
# RanGTP-Imp inh: inhibitors of RanGTP-importin-beta interaction, primary screen, biochemical, FRET, CFP-Ran, YFP-importin-beta, homogeneous; inhibition, % (test concentration not listed); 300,000 compounds, 1.1% hits; cell-free CFP-Ran/YFP-importin-beta FRET ratio;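 active = more than half of the replicate wells show a fall in the fluorescence ratio signal beyond about 16%, limit read from the data, passing the limit was not always enough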;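 also: 0% = DMSO wells and 100% = Ran loaded with GDP instead of GTP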
# Hck Nef HTS: blocks Nef-activated human Hck kinase | inhibition, % at 20 µM | Recombinant Hck-YEEI plus Nef, Z-Lyte FRET kinase assay | 220,000 compounds, 0.68% hits | P08631;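 active = Hck-Nef kinase inhibition above about 50%, limit read from the data; inactive = inhibition below that limit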;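 also: 0% = DMSO with Hck plus Nef and 100% = Hck alone without Nef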
# Runt-CBFb FRET: inhibitors of human RUNX1 Runt domain binding to CBFb; Q01196+Q13951; Cerulean-Runt/Venus-CBFb FRET ratio 530/480, 1 h; inhibition, % at 20 µM; 220,000 compounds, 0.46% hits;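 active = inhibition over about 50% at 20 µM in the single-dose screen, limit read from the data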;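 also: 0% = DMSO wells and 100% = excess unlabeled CBFb competitor control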
#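 Assay system: Cerulean-Runt domain fusion protein, energy donor; Signal: fluorescence energy transfer, 422 nm excitation, 530/480 nm emission; Timing: 1 h compound exposure, room temperature; Control set: unlabeled CBFb; Medium: Tris buffer pH 7.5 with salts and BSA; Compound: single test concentration of 20 µM, 1% DMSO final; Probe or stimulus: Venus-CBFb 100 nM.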
# RBBP9 inh: inhibitors of human serine hydrolase RBBP9 | O75884 | recombinant RBBP9, FP-Rh probe fluorescence polarization | inhibition, % at 7.94 µM | 220,000 compounds, 0.2% hits;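 active = inhibition above the campaign mean of all tested compounds plus 3 SD, cut at about 14% in these data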;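 also: plate controls were DMSO wells with RBBP9 for no effect and wells lacking RBBP9 protein for full effect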
#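 Measured by: FP readout at 525/598 nm; material: recombinant human RBBP9; also added: Serine-hydrolase probe FP-Rh, 375 nM pre-mixing; medium: Tris buffer pH 8.0, NaCl, Pluronic; replication: one well per compound; doses: one concentration, 7.94 µM nominal, 0.794% DMSO; timing: preincubation 30 min plus labeling 45 min at 25 °C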
# PfM18AAP inh-2: PfM18AAP inhibition, confirmation. 2,400 compounds, 28% hits. recombinant PfM18AAP, H-Glu-NHMec fluorogenic cleavage. AID 2170. shares compounds with PfM18AAP inh-1. inhibition, % at 7.35 µM;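 active = mean inhibition over replicate wells above the hit cutoff set for the earlier primary screen, cut at about 29% in these data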;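 also: 0% = median of test compound wells and 100% = 2 mM ZnCl2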
# CTSL1 counter: counter-screen for PFM18AAP inhibitors: confirmation of human cathepsin L inhibitors. AID 2178. 2,400 tested, under 10 active. inhibition, % at 5.96 µM. purified cathepsin L1, Z-Leu-Arg-MCA fluorescence. shares compounds with PfM18AAP inh-1;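 active = average inhibition across replicates above the hit cutoff set in the earlier primary screen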;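 also: 0% = median of test compound wells and 100% = Z-Phe-Ala-diazomethylketone 1 µM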
# Active calls of the source: *; ? = inconclusive; · = not tested or not shown. Compounds with a hit are over-represented: about 2.9% of the library has one in this group of screens.
SMILES,PfM18AAP inh-1,Runt-SMMHC FRET,RanGTP-Imp inh,Hck Nef HTS,Runt-CBFb FRET,RBBP9 inh,PfM18AAP inh-2,CTSL1 counter
CCOC(=O)c1c(NC(=O)CSc2ncn[nH]2)sc(C(C)=O)c1C,33.0*,·,6.7,·,·,·,23.4,5.0
CCCc1ccc(S(=O)(=O)N/N=C(/C)c2ccc3c(c2)OCO3)cc1,-1.1,·,-3.8,·,·,·,·,·
Cc1cc(C)n(-c2ccc(NC(=O)C3CCCCN3C(=O)c3cc(C)oc3C)cc2)n1 (stereo unspecified),1.6,·,3.8,·,·,·,·,·
COC(=O)C1=C(C(C)=O)C(c2ccc(C(=O)OC)cc2)n2nnnc2N1 (stereo unspecified),51.9*,-1.0,-0.2,-0.7,-0.6,-10.3,-39.4,-2.5
COc1ccc(OC)c(S(=O)(=O)N2CCC(C(=O)NC3CCCC3)CC2)c1,0.4,·,-0.3,·,·,·,·,·
COCc1cc(C)c(C#N)c(=S)[nH]1,31.8*,-0.6,0.4,-3.4,8.7,-0.2,34.8*,-0.8
Cc1nc2ccccc2c(=O)n1/N=C/c1c(O)ccc2ccccc12,2.6,-0.9,-0.7,23.5,8.2,-9.0,·,·
O=C(CC1SC(=NCC2CCCO2)NC1=O)Nc1cc([N+](=O)[O-])ccc1Cl (stereo unspecified),1.5,-0.1,-1.5,-30.4,0.9,-9.6,·,·
COCCCn1c(C(=O)NCCC2=CCCCC2)cc2c(=O)n3cccc(C)c3nc21,2.4,·,-2.1,·,·,·,·,·
COc1ccc(NC(=O)C2CCN(S(=O)(=O)c3ccc4c(c3)CC(C)N4C(C)=O)CC2)c(OC)c1 (stereo unspecified),4.9,·,-0.4,·,·,·,·,·
COc1ccccc1CNc1ccc(Br)cn1,4.2,·,7.4,·,·,·,·,·
C=CCn1c(SCC(=O)NCCO)nc2sc(C)c(C)c2c1=O,-0.5,-0.5,-2.2,26.8,-2.2,2.5,·,·
O=C(Nn1cnnc1)C1Cc2ccccc2CN1S(=O)(=O)c1ccc(F)cc1 (stereo unspecified),39.4*,-0.5,2.9,6.8,1.1,2.5,32.6*,-3.0
COc1ccc(Cc2nnc(NC(=O)C3CCN(C(=O)c4ccco4)CC3)s2)cc1,-7.3,·,-0.2,·,·,·,·,·
O=C(N/N=C/c1ccc(O)c(O)c1)NC12CC3CC(CC(C3)C1)C2,47.7*,·,1.6,·,·,·,13.0,-0.7
O=C(CN1CCN(S(=O)(=O)c2ccc(Cl)cc2)CC1)c1ccc(O)c(O)c1,69.8*,·,0.8,·,·,·,39.4*,0.0
Cc1ccnc(N2C(=O)c3ccccc3C2O)c1 (stereo unspecified),0.3,-2.0,0.5,1.0,1.9,-5.6,·,·
Cc1ccn2cc(-c3ccc(O)c(O)c3)nc2c1,71.5*,·,0.7,·,·,·,51.3*,-7.7
COc1ccc(NC(=S)N(CCC(C)C)C2CCN(C(C)C)CC2)cc1Cl,-1.4,·,8.7,·,·,·,·,·
CCC(C)N(C)C1CCN(C(=S)Nc2cccc(SC)c2)CC1 (stereo unspecified),41.2*,4.1,-4.4,-11.6,15.5,1.9,-20.8,1.3
CC(=O)c1ccc(OCc2cc(C(=O)NC3CCCCC3)no2)cc1,-0.9,·,-1.5,·,·,·,·,·
Cc1c(C(=O)N2CCOCC2)c(S(=O)(=O)Nc2cccc(C#N)c2)c(C)n1C,5.4,·,-0.9,·,·,·,·,·
Cc1ccc(S(=O)(=O)N2Cc3ccccc3CC2C(=O)Nc2cc(C)on2)cc1 (stereo unspecified),2.8,-0.9,2.5,1.5,-1.5,-4.8,·,·
Cc1cc(C)c2c(=O)n(CC(=O)NCCCN3CCOCC3)sc2n1,54.0*,66.3,-2.5,-3.3,1.1,-5.2,32.0*,0.4
Cc1nc2ccccc2nc1N/N=C/c1ccc(O)cc1,36.8*,-5.6,-9.0,3.4,-2.9,-0.4,10.0,-2.2
SMILES,PfM18AAP inh-1,Runt-SMMHC FRET,RanGTP-Imp inh,Hck Nef HTS,Runt-CBFb FRET,RBBP9 inh,PfM18AAP inh-2,CTSL1 counter
Cc1cccc2sc(NNC(=O)c3ccc(S(=O)(=O)N4CCCC(C)C4)cc3)nc12 (stereo unspecified),37.6*,21.8,0.1,-2.7,40.2,-6.1,-24.5,1.8
Nc1nnc(CC(=O)N/N=C/c2cc([N+](=O)[O-])cc(Br)c2O)s1,37.0*,-4.5,·,21.2,7.4,-6.6,1.1,2.8
CCCOc1ccc(C2C(C(=O)/C=C/c3ccco3)=C(O)C(=O)N2CCN2CCOCC2)cc1OC (stereo unspecified),33.1*,-12.2,2.9,13.0,-3.3,-4.4,-37.6,0.8
O=C(NNC(=O)C1CCN(S(=O)(=O)c2ccccc2)CC1)c1ccccc1O,39.5*,·,-3.7,·,·,·,-8.4,-6.8
NS(=O)(=O)c1ccc(NC(=S)N2CCC(Cc3ccccc3)CC2)cc1,36.8*,·,-3.5,·,·,·,-19.1,-4.0
COc1ccccc1C(=O)Nc1nnc(C)s1,-3.2,2.3,5.3,3.4,1.2,6.9,·,·
CCn1ccnc1CN1CCC(n2nccc2NC(=O)c2ccccc2OC)CC1,-4.6,·,1.2,·,·,·,·,·
CSc1ccc(CNCC2CCCO2)cc1 (stereo unspecified),-5.9,·,-3.2,·,·,·,·,·
CC1CC(C)CN(C(=O)COC(=O)Cc2ccc(Br)cc2)C1 (stereo unspecified),0.2,·,1.5,·,·,·,·,·
CCS(=O)(=O)c1cc([N+](=O)[O-])c(Sc2ccccc2NC(C)=O)s1,35.4*,-2.7,3.6,20.5,38.4,-5.8,-31.7,1.6
CC(C)NC(=O)C1CCN(c2ccc(S(=O)(=O)N3CCOCC3)cc2Cl)CC1,2.1,-0.3,4.8,4.5,-0.6,-10.6,·,·
COc1cc(Cl)ccc1OCc1cc(C(=O)N(C)CCc2cnn(C)c2)no1,1.4,·,3.9,·,·,·,·,·
Cc1cc(CNC(=O)c2ccc3c(c2)OCO3)c2ccccc2n1,33.4*,1.3,?,5.8,-0.5,2.6,10.3,-3.4
CCOc1ccc(CNC(=O)CCC(=O)n2ncc3ccc(Cl)cc32)cc1,0.9,·,7.3,·,·,·,·,·
O=C1CC(NS(=O)(=O)c2cc(F)ccc2F)CN1c1cccc(F)c1 (stereo unspecified),·,·,-4.8,·,·,·,·,·
COC(=O)c1cc(C(=O)OCC(=O)N(C)c2ccccc2)cc([N+](=O)[O-])c1,1.7,·,-2.8,·,·,·,·,·
COc1c(Br)cc(/C=N/n2c(-c3ccccc3)n[nH]c2=S)c(O)c1Br,45.0*,·,-2.5,·,·,·,-9.1,-3.0
Cc1c(Cc2ccccc2)c(=O)oc2c(O)c(O)ccc12,47.0*,8.2,-0.7,-24.0,19.2,-17.2,23.4,7.7
Cc1cc(C)c(S(=O)(=O)NC2CC3CCC2C3)c(C)c1 (stereo unspecified),1.0,·,-1.5,·,·,·,·,·
Cc1cc(N/N=C/c2ccc(O)cc2)nc(NS(=O)(=O)c2ccccc2)n1,43.3*,2.4,-1.0,0.7,2.2,-2.6,-43.4,5.2
Cc1cc(NC(=O)CCC(=O)N(c2ccc(F)cc2)C(C(=O)NC2CCCC2)c2cccnc2)no1 (stereo unspecified),-1.4,·,3.7,·,·,·,·,·
Cn1cccc1/C=N/n1cnnc1,3.3,-1.8,?,3.7,2.0,-4.0,·,·
Cc1cc(NC(=O)CSc2nnc(-c3ccc(O)cc3)o2)no1,37.9*,1.9,-0.1,17.6,-0.5,-9.8,-48.1,-6.5
O=C(Nn1cnnc1)c1cc(-c2ccccn2)nc2ccccc12,50.5*,-1.0,1.3,1.5,2.4,3.9,47.5*,-3.9
COc1ccccc1NS(=O)(=O)c1cc(NC(=S)NCCN2CCOCC2)ccc1N1CCOCC1,37.9*,37.2,-2.4,9.9,49.1,-7.9,11.7,0.9
CC(C)Oc1ccc(/C=C/C(=O)NCC2COc3ccccc3O2)cc1 (stereo unspecified),-1.2,4.3,0.0,17.5,-2.8,-10.0,·,·
